For assay [1], the system named is Canis familiaris. Kind of assay: Antiarrhythmic activity in Beagle dogs following i.v. administration; minimum effective dose to suppress ventricular ectopic rate >/=25% for a minimum duration of 10 min. It counts as functional, Canis lupus familiaris, Heart. As to conditions: for minimal effective dose: Canis lupus familiaris, Heart, iv, 10 min, read-out: MED. The method in brief:
(§1)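 Beagles of either sex, pentobarbital 30 mg/kg i.v., had two-stage LAD coronary ligation; tested conscious about 24 h later if ectopic rate ≥130 beats/min, ectopic ≥75% of total rate, and controls within 10%. HCl salts given i.v. to at least two dogs: 5 mg/kg repeated every 15 min to 20 mg/kg max; if active, 1 mg/kg every 5 min to 6 mg/kg. Active means ectopic rate reduced ≥25% for ≥10 min.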

The target in assay [2] is Muscarinic acetylcholine receptor (Rattus norvegicus) (UniProt P08482+P08483+P08485+P08911+P10980). The experiment in a line: Muscarinic acetylcholine receptor binding affinity in rat brain homogenate by [3H]quinuclidinylbenzilate displacement compared to disopyramide. It counts as tissue-based. The method in brief:
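Whole male CD rat brain without cerebellum was homogenized and spun at 1000g. The supernatant was incubated with 0.15 nM [3H]QNB, with or without compound, 25 °C, 1 h. Three to six concentrations were run in triplicate, and IC50 came from log-probit analysis. Values are expressed as the ratio IC50(test)/IC50(disopyramide).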

Assay [3] has as its system Canis familiaris. The experiment in a line: Decrease in myocardial contractility was determined by monitoring the maximum rate of rise of ventricular pressure in 10 Beagle dogs at a dose of 10 mg/kg. The class given is functional, Canis lupus familiaris, Cardiac ventricle.
Assay [4] relates to Canis familiaris. Kind of assay: Hemodynamic effect of 1 mg/kg of compound was assessed in Beagle dogs by decrease in mean arterial pressure; max dose administered was 10 mg/kg. The class given is functional, Canis lupus familiaris, Artery. The method in brief: (§2)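 Dogs of either sex were anesthetized with pentobarbital 30 mg/kg i.v. plus 5 mg/kg, then stabilized 30 min. Compound was given via right femoral vein. Where mean antiarrhythmic dose exceeded 5 mg/kg: 5 mg/kg over 5 min every 15 min until MAP fell 50% or 50 mg/kg cumulative. Otherwise: 1 mg/kg/min every 5 min up to 10 mg/kg. MAP was electronically averaged, with baseline the mean of four 5-min readings.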

Assay [5] is filed under the species Canis familiaris. Kind of assay: The mean effective dose to suppress ventricular ectopic rate >=25% for a minimum duration of 10 minutes was reported. The class given is functional. As to conditions: Canis lupus familiaris, Cardiac ventricle, read-out: MED. The method in brief: as §1
For assay [6], the species on record is Cavia porcellus. Kind of assay: Antimuscarinic activity in guinea pig ileum. The class given is functional. As to conditions: read-out: pA2 (converted). In short, it runs like this: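 Guinea pig ileum was held in modified Tyrode's gassed with 95% O2/5% CO2, pH 7.4, under 0.5 g tension and equilibrated 30 min. A cumulative acetylcholine curve was run, the tissue rinsed 10 min, and the curve repeated with antagonist at four concentrations at quarter-log steps. pA2 by Van Rossum; if noncompetitive, −log of the concentration cutting maximal response 50%. At least four experiments were run.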

The subject of assay [7] is Canis familiaris. Kind of assay: Hemodynamic effect of 5 mg/kg of compound was assessed in Beagle dogs by decrease in mean arterial pressure; max dose administered was 35 mg/kg. It counts as functional, Canis lupus familiaris, Artery. In short, it runs like this: as §2
The subject of assay [8] is Canis familiaris. Kind of assay: Hemodynamic effect of 5 mg/kg of compound was assessed in Beagle dogs by decrease in mean arterial pressure; max dose administered was 29 mg/kg. It counts as functional, Canis lupus familiaris, Artery. In short, it runs like this: as §2
Assay [9] concerns Canis familiaris. Kind of assay: Hemodynamic effect of 5 mg/kg of compound was assessed in Beagle dogs by decrease in mean arterial pressure; max dose administered was 50 mg/kg. The class given is functional, Canis lupus familiaris, Artery. The method in brief: as §2

In the case of `CC(C)N(CCC1(c2ccccc2)C(=O)N=C(c2ccccc2)N2CCCCC21)C(C)C` (centres undefined), the minimal effective dose in [1] came to 1 mg/kg. For the same compound, the Muscarinic receptor affinity in assay [2] is 0.25.
Consider `CC(C)N(CCC1(c2ccccc2)C(=O)NC(C)N2CCCCC21)C(C)C` (centres undefined), for which the Decrease in [3] was 21%. Moreover, in [4], the “Decrease in MAP” value was 4%. Further, the minimal effective dose in assay [1] and in assay [5] was 2.5 mg/kg each time. In assay [6], the Kb was 60.3 µM. In assay [2], this compound showed a Muscarinic receptor affinity of less than 0.05.
Turning to `CC(C)N(CCC1(c2ccccc2)C(=O)NCN2CCCCC21)C(C)C` (centres undefined), the “Decrease in MAP” value in assay [7] turned out to be 54%. In addition, the minimal effective dose in [5] came out at 6 mg/kg. Further, in [2], the Muscarinic receptor affinity is 0.0769.
Regarding `CC(C)N(CCC1(c2ccccc2Cl)C(=O)NCN2CCCCC21)C(C)C` (centres undefined), the minimal effective dose in assay [1] came to 7.5 mg/kg. Besides, in [2], the Muscarinic receptor affinity was less than 0.01.
As for `CC(C)N(CCC(C(N)=O)(c1ccccc1)c1ccccn1)C(C)C` (centres undefined) [DISOPYRAMIDE], the Decrease in [3] stood at 56%. For the same compound, the “Decrease in MAP” value in assay [8] was found to be 57%. The minimal effective dose in assay [1] and in assay [5] was 10 mg/kg each time. Further, the Kb in [6] is 0.891 µM. The Muscarinic receptor affinity in assay [2] worked out at 1.
For the compound `CC(C)N(CCC1(c2ccccc2Cl)C(=O)N=CN2CCCCC21)C(C)C` (centres undefined), in assay [1], the minimal effective dose is 15 mg/kg. In assay [2], this compound showed a Muscarinic receptor affinity of 0.0125.
In assay [3], `CC1=NC(=O)C(CCN(C(C)C)C(C)C)(c2ccccc2)C2CCCCN12` (centres undefined) [ACTISOMIDE] returned a Decrease of 14%. The “Decrease in MAP” value in [9] is reported as 3%. Further, the MED in assay [1] worked out at 10 mg/kg. Moreover, the minimal effective dose in assay [1] was 9 mg/kg; in assay [5], 9.1 mg/kg. Moreover, the Kb in assay [6] is 13.2 µM.
`CCC1=NC(=O)C(CCN(C(C)C)C(C)C)(c2ccccc2)C2CCCCN12` (centres undefined): in [1], the minimal effective dose turned out to be 12.5 mg/kg. Moreover, the Muscarinic receptor affinity in [2] amounted to 0.0625.
`CC(C)N(CC[C@]1(c2ccccc2)C(=O)N(C)CN2CCCC[C@@H]21)C(C)C`: the minimal effective dose in [1] was found to be 7.5 mg/kg.
As to `CC(C)N(CCC1(c2ccc(-c3ccccc3)cc2)C(=O)NCN2CCCCC21)C(C)C` (centres undefined), the minimal effective dose in assay [1] turned out to be 5 mg/kg. The compound further registered a Muscarinic receptor affinity in assay [2] of 0.0625.
The corresponding values for `CC(C)N(CC[C@]1(c2ccccc2)C(=O)N[C@@H](C)N2CCCC[C@@H]21)C(C)C` are 10 mg/kg and 0.0434.
With `CC(C)N(CCC1(c2ccc(-c3ccccc3)cc2)C(=O)N=CN2CCCCC21)C(C)C` (centres undefined), the “Decrease in MAP” value in assay [4] is listed as 27%. Moreover, the minimal effective dose in assay [1] and in [5] was 2.5 mg/kg in each case. This compound also returned a Muscarinic receptor affinity in [2] of 0.02.
With `CC(C)N(CCC1(c2ccccc2)C(=O)N=CN2CCCCC21)C(C)C` (centres undefined), in assay [1], the MED was determined as 10 mg/kg and the minimal effective dose stood at 20 mg/kg.
For `CCC1NC(=O)C(CCN(C(C)C)C(C)C)(c2ccccc2)C2CCCCN12` (centres undefined), the minimal effective dose in assay [1] stood at 6 mg/kg. The same compound displayed a Muscarinic receptor affinity in [2] of 0.0909.
For the compound `CC(C)N(CCC1(c2ccccc2)C(=O)NC(c2ccccc2)N2CCCCC21)C(C)C` (centres undefined), the minimal effective dose in assay [1] turned out to be 4 mg/kg. Also, the Muscarinic receptor affinity in [2] came to 0.0434.

For the origin of these results see ChEMBL document CHEMBL1123120, “Synthesis and structure-activity relationships of a new series of antiarrhythmic agents: 4,4-disubstituted hexahydro-3H-pyrido[1,2-c]pyrimidin-3-ones and related compounds” (J Med Chem, 1985).
